Data on 21 molecules can be found in ChEMBL document CHEMBL6153049, “Functionalized regioisomers of the natural product phenazines myxin and iodinin as potent inhibitors of Mycobacterium tuberculosis and human acute myeloid leukemia cells” (Eur J Med Chem, 2025).

Some results are limits rather than exact numbers.

Series [1] has as its system Mycobacterium tuberculosis. Kind of series: Antimycobacterial activity against drug-sensitive Mycobacterium tuberculosis H37Rv assessed as bacterial growth inhibition measured after 1 week by MABA assay. In kind it is functional, organism-based. As to conditions: 168 h. An outline of the steps:
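Colonies grown on 7H10+OADC agar at 37 °C, then to mid-log in 7H9+OADC; about 4×10^5 CFU/mL inoculated into 7H9 with escalating compound concentrations. Incubated 37 °C for 1 week, then resazurin (0.6 mM in PBS) mixed 8:5 with 20 % Tween 80 was added and incubated overnight at 37 °C. Fluorescent resorufin read-out gave IC50.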

Series [2] relates to MOLM-13. Kind of series: Cytotoxicity against human MOLM-13 cells assessed as inhibition of cell viability measured after 24 hrs by WST-1 assay. In kind it is functional, cell-based. Conditions: MOLM-13, 24 h. An outline of the steps:
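MOLM-13 seeded at 30,000 cells/well in RPMI with 10 % FBS, 0.2 mM L-glutamine, penicillin/streptomycin. Compounds dissolved in DMSO; 24 h exposure. Viability read by WST-1. Nuclear morphology checked with Hoechst 33342 after formaldehyde fixation. IC50 from four-parameter regression of WST-1 signal. Cells were mycoplasma-tested.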

Series [3] can be described thus: Cytotoxicity against rat NRK cells assessed as inhibition of cell viability measured after 24 hrs by WST-1 assay. In kind it is toxicity, cell-based. An outline of the steps:
(§1)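 NRK and H9c2 seeded at 5000 cells/well in DMEM with 10 % FBS, 0.2 mM L-glutamine, penicillin/streptomycin. Compounds dissolved in DMSO; 24 h exposure. Viability read by WST-1. Hoechst 33342 nuclear morphology was checked after fixation. IC50 from four-parameter regression of WST-1 signal. Cells were mycoplasma-tested.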

Series [4] in a line: Cytotoxicity against rat H9c2 cells assessed as inhibition of cell viability measured after 24 hrs by WST-1 assay. In kind it is toxicity, cell-based. The method in brief:
as §1

On to `CCOC(=O)COc1cc(O)c2c(c1)[n+]([O-])c1ccccc1[n+]2[O-]`, for which the figures for the IC50 in series [1] and in series [2] were 0.17 µM and 5.7 µM, respectively. Also, the values for the IC50 at 24 h in series [3] and in series [4] were 194 µM and 89 µM, respectively.

As to `CC(=O)Oc1cc(OC(C)=O)c2c(c1)[n+]([O-])c1ccccc1[n+]2[O-]`, the values for the IC50 in series [1] and in series [2] were 5 µM and 35 µM, respectively.

As for `CCOC(=O)COc1cc(OC)cc2c1[n+]([O-])c1ccccc1[n+]2[O-]`, the IC50 was found to be 2.41 µM in series [1] and 1.4 µM in series [2]. The IC50 at 24 h in series [3] came out at 14 µM; in series [4], 19 µM.

Regarding `COc1cc(OC)c2c(c1)[n+]([O-])c1ccccc1[n+]2[O-]`, the IC50 stood at 0.12 µM in series [1] and 6 µM in series [2]. Moreover, the IC50 at 24 h worked out at 46 µM in series [3] and 108 µM in series [4].

On to `COc1cc(O)cc2c1[n+]([O-])c1ccccc1[n+]2[O-]`, for which the IC50 is 1.91 µM in series [1] and more than 100 µM in series [2]. For the same molecule, the IC50 at 24 h in series [3] is more than 100 µM; in series [4], more than 200 µM.

As to `COCOc1cc(O)c2c(c1)[n+]([O-])c1ccccc1[n+]2[O-]`, the IC50 is 0.11 µM in series [1] and 5.2 µM in series [2]. The IC50 at 24 h in series [3] was more than 100 µM; in series [4] it was more than 50 µM.

`CC(=O)Oc1cc(O)c2c(c1)[n+]([O-])c1ccccc1[n+]2[O-]`: the values for the IC50 in series [1] and in series [2] were 0.85 µM and 16 µM, respectively.

`[O-][n+]1c2ccccc2[n+]([O-])c2c(O)cc(O)cc21`: the IC50 is 0.56 µM in series [1] and 11 µM in series [2].

In the case of `CCOC(=O)COc1cc(OC)c2c(c1)[n+]([O-])c1ccccc1[n+]2[O-]`, the IC50 was 0.25 µM in series [1] and 10 µM in series [2].

With `COc1cc(O)c2c(c1)[n+]([O-])c1ccccc1[n+]2[O-]`, the IC50 came to 0.05 µM in series [1] and 3.8 µM in series [2]. Further, the IC50 at 24 h in series [3] is 38 µM; in series [4] it was 81 µM.

As to `[O-][n+]1c2ccccc2[n+]([O-])c2cc(O)c(O)cc21`, the IC50 in series [1] and in series [2] was more than 50 µM throughout.

As for `COc1cc2c(cc1O)[n+]([O-])c1ccccc1[n+]2[O-]`, the IC50 was 11.1 µM in series [1] and more than 100 µM in series [2].

Consider `COc1cc(OC(C)=O)c2c(c1)[n+]([O-])c1ccccc1[n+]2[O-]`, for which the IC50 in series [1] stood at 0.08 µM; in series [2] it was 6.5 µM. For the same molecule, the IC50 at 24 h in series [3] was found to be 36 µM; in series [4] it was 55 µM.

As to `[O-][n+]1c2cccc(O)c2[n+]([O-])c2cccc(O)c21`, the IC50 in series [1] was found to be 0.17 µM; in series [2], 2 µM. Moreover, the concentration for half-maximal inhibition (IC50) at 24 h in series [3] and in series [4] was more than 50 µM throughout.

Take `CCOCOc1cc(OC)c2c(c1)[n+]([O-])c1ccccc1[n+]2[O-]`: the 50% inhibitory concentration (IC50) in series [1] was determined as 0.06 µM; in series [2], 5.1 µM. For the same molecule, the IC50 at 24 h in series [3] and in series [4] was more than 25 µM throughout.

Regarding `CCOC(=O)COc1cc(OCC(=O)OCC)c2c(c1)[n+]([O-])c1ccccc1[n+]2[O-]`, the IC50 was 2.88 µM in series [1] and 2 µM in series [2]. The IC50 at 24 h in series [3] and in series [4] was more than 200 µM in each case.

With `CCOCOc1cc(O)c2c(c1)[n+]([O-])c1ccccc1[n+]2[O-]`, the results for the IC50 in series [1] and in series [2] were 0.02 µM and 3.8 µM, respectively. Moreover, the IC50 at 24 h in series [3] and in series [4] was more than 25 µM throughout.

`[O-][n+]1c2ccccc2[n+]([O-])c2c(O)cccc21`: the values for the IC50 in series [1] and in series [2] were 0.26 µM and 11 µM, respectively. Moreover, the results for the IC50 at 24 h in series [3] and in series [4] were 79 µM and more than 100 µM, respectively.

As for `CCOc1cc(O)c2c(c1)[n+]([O-])c1ccccc1[n+]2[O-]`, the IC50 in series [1] was found to be 0.04 µM; in series [2], 2 µM. The figures for the IC50 at 24 h in series [3] and in series [4] were 87 µM and 103 µM, respectively.

For `COc1cccc2c1[n+]([O-])c1cccc(O)c1[n+]2[O-]`, the IC50 in series [1] is 0.014 µM; in series [2] it was 1.4 µM. Moreover, the figures for the IC50 at 24 h in series [3] and in series [4] were 77 µM and 46 µM, respectively.

For `COc1cccc2c1[n+]([O-])c1ccccc1[n+]2[O-]`, the IC50 in series [1] was found to be 0.04 µM; in series [2], 1.4 µM. The IC50 at 24 h in series [3] was 32 µM; in series [4], 12 µM.
